Experimental data from ChEMBL document CHEMBL1154191, “Evaluation of spirocyclic 3-(3-fluoropropyl)-2-benzofurans as sigma1 receptor ligands for neuroimaging with positron emission tomography” (J Med Chem, 2009).

Tests used:
Heart [1] = assay: Biodistribution in CD1 mouse heart assessed per gram of wet tissue at 400 to 600 kBq, iv after 60 mins post-injection by gamma counting; assay type: ADME, organism-based; conditions: in vivo, 1 h
How it was run: (§1)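 Female CD-1 mice (~8-12 weeks, 20-28 g) were fasted 24 h with free water. Conscious mice got 400-600 kBq [¹⁸F] tracer in saline by tail vein. At 5, 30, 60 or 120 min (n=4-5 per time) they were anesthetized, blood and urine sampled, then killed by cervical dislocation. Organs were weighed and γ-counted, giving % ID/g wet tissue.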

Heart [2] = assay: Biodistribution in CD1 mouse heart assessed per gram of wet tissue at 400 to 600 kBq, iv after 60 mins post-injection by gamma counting in presence of 1 mg/kg, ip sigma 1/sigma 2 receptor antagonist haloperidol treated before compound addition; assay type: organism-based; set-up: dose 1 mg/kg, route intravenous; conditions: in vivo, 1 h
How it was run: (§2)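 Blocking arm in fasted female CD-1 mice (n=5). […] Animals were killed at 60 min post-injection, and organs were weighed and γ-counted as % ID/g wet tissue. Percent change was taken against the 60 min control group, with two-tailed unpaired Student's t test.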

Mus musculus [3] = assay: Plasma concentration in CD1 mouse assessed per gram of wet tissue at 400 to 600 kBq, iv after 30 mins post-injection by gamma counting; assay type: ADME, organism-based; conditions: in vivo, 0.5 h
How it was run: (§3)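 Female CD-1 mice (~8-12 weeks, 20-28 g), fasted 24 h with free access to water. 400-600 kBq [18F] tracer in 200 μL saline given by tail vein to conscious mice. At 5, 30, 60 or 120 min pi (n=4-5 per time) mice anaesthetised, blood taken, then euthanised. Samples weighed, γ-counted, %ID/g wet tissue calculated.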

Blood [4] = assay: Biodistribution in CD1 mouse blood assessed per gram of wet tissue at 400 to 600 kBq, iv after 60 mins post-injection by gamma counting in presence of 1 mg/kg, ip sigma 1/sigma 2 receptor antagonist haloperidol treated before compound addition; assay type: organism-based; set-up: dose 1 mg/kg, route intravenous; conditions: in vivo, 1 h; how it was run: as §2
[5] = Biodistribution in CD1 mouse urine assessed as per gram of wet bladder at 400 to 600 kBq, iv after 5 mins post-injection by gamma counting; assay type: ADME, organism-based; conditions: in vivo
How it was run: (§4)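 Female CD-1 mice (~8-12 weeks, 20-28 g), habituated ≥48 h and fasted 24 h with water available. The [18F] tracer (>150 GBq/μmol at end of synthesis) was given in 200 μL saline into the tail vein of conscious animals. At each time point, n=4-5, mice were anaesthetised, blood and urine sampled, then killed by cervical dislocation. Organs were weighed and γ-counted, and values calculated as % ID/g wet tissue.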

[6] = Biodistribution in CD1 mouse gonad assessed per gram of wet tissue at 400 to 600 kBq, iv after 60 mins post-injection by gamma counting; assay type: ADME, organism-based; conditions: in vivo, 1 h; how it was run: as §1
Pancreas [7] = assay: Biodistribution in CD1 mouse pancreas assessed per gram of wet tissue at 400 to 600 kBq, iv after 60 mins post-injection by gamma counting; assay type: ADME, organism-based; conditions: in vivo, 1 h; how it was run: as §4
Intestine = assay: Biodistribution in CD1 mouse intestine assessed per gram of wet tissue at 400 to 600 kBq, iv after 30 mins post-injection by gamma counting; assay type: ADME, organism-based; conditions: in vivo, 0.5 h; how it was run: as §1
[8] = Ratio of drug level in cerebellum to plasma in CD1 mouse at 400 to 600 kBq, iv after 60 mins post-injection; assay type: ADME, organism-based
How it was run: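 Female CD-1 mice (~8-12 weeks, 20-28 g), fasted 24 h with free water; 400-600 kBq tracer in 200 μL saline by tail vein into conscious animals. Killed at set times pi (n=4-5 per time); blood and organs weighed, γ-counted, expressed as % ID/g wet tissue; ratio from cerebellum and plasma uptake.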

Liver [9] = assay: Biodistribution in CD1 mouse liver assessed per gram of wet tissue at 400 to 600 kBq, iv after 30 mins post-injection by gamma counting; assay type: ADME, organism-based; conditions: in vivo, 0.5 h; how it was run: as §4
Stomach [10] = assay: Biodistribution in CD1 mouse stomach assessed per gram of wet tissue at 400 to 600 kBq, iv after 5 mins post-injection by gamma counting; assay type: ADME, organism-based; conditions: in vivo; how it was run: as §4
Blood [11] = assay: Biodistribution in CD1 mouse blood assessed per gram of wet tissue at 400 to 600 kBq, iv after 60 mins post-injection by gamma counting; assay type: ADME, organism-based; conditions: in vivo, 1 h; how it was run: as §1
Lung [12] = assay: Biodistribution in CD1 mouse lung assessed per gram of wet tissue at 400 to 600 kBq, iv after 30 mins post-injection by gamma counting; assay type: ADME, organism-based; conditions: in vivo, 0.5 h; how it was run: as §4
Lung [13] = assay: Biodistribution in CD1 mouse lung assessed per gram of wet tissue at 400 to 600 kBq, iv after 5 mins post-injection by gamma counting; assay type: ADME, organism-based; conditions: in vivo; how it was run: as §4
Pancreas [14] = assay: Biodistribution in CD1 mouse pancreas assessed per gram of wet tissue at 400 to 600 kBq, iv after 30 mins post-injection by gamma counting; assay type: ADME, organism-based; conditions: in vivo, 0.5 h; how it was run: as §4
[15] = Chemical stability in solution of 0.9% NaCl, phosphate buffer saline and Tris-HCl up to 120 mins; assay type: physicochemical; conditions: 2 h
Brain = assay: Biodistribution in CD1 mouse brain assessed per gram of wet tissue at 400 to 600 kBq, iv after 60 mins post-injection by gamma counting in presence of 1 mg/kg, ip sigma 1/sigma 2 receptor antagonist haloperidol treated before compound addition; assay type: organism-based; set-up: dose 1 mg/kg, route intravenous; conditions: in vivo, 1 h; how it was run: as §2
[16] = Biodistribution in CD1 mouse thymus assessed per gram of wet tissue at 400 to 600 kBq, iv after 30 mins post-injection by gamma counting; assay type: ADME, organism-based; conditions: in vivo, 0.5 h; how it was run: as §4
Cerebellum [17] = assay: Biodistribution in CD1 mouse cerebellum assessed per gram of wet tissue at 400 to 600 kBq, iv after 5 mins post-injection by gamma counting; assay type: ADME, organism-based; conditions: in vivo; how it was run: as §1
Liver [18] = assay: Biodistribution in CD1 mouse liver assessed per gram of wet tissue at 400 to 600 kBq, iv after 5 mins post-injection by gamma counting; assay type: ADME, organism-based; conditions: in vivo; how it was run: as §4
Kidney [19] = assay: Biodistribution in CD1 mouse kidney assessed per gram of wet tissue at 400 to 600 kBq, iv after 60 mins post-injection by gamma counting; assay type: ADME, organism-based; conditions: in vivo, 1 h; how it was run: as §1
[20] = Biodistribution in CD1 mouse thymus assessed per gram of wet tissue at 400 to 600 kBq, iv after 60 mins post-injection by gamma counting; assay type: ADME, organism-based; conditions: in vivo, 1 h; how it was run: as §4
Blood [21] = assay: Biodistribution in CD1 mouse blood assessed per gram of wet tissue at 400 to 600 kBq, iv after 120 minspost-injection by gamma counting; assay type: ADME, organism-based; conditions: in vivo, 2 h; how it was run: as §1
Stomach [22] = assay: Biodistribution in CD1 mouse stomach assessed per gram of wet tissue at 400 to 600 kBq, iv after 60 mins post-injection by gamma counting in presence of 1 mg/kg, ip sigma 1/sigma 2 receptor antagonist haloperidol treated before compound addition; assay type: organism-based; set-up: route intravenous; conditions: in vivo, 1 h
How it was run: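 They were killed at 60 min pi, and organs were weighed and γ-counted as % ID/g wet tissue. Comparison with controls used Student's t test (independent, two-tailed).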

Mus musculus [23] = assay: Plasma concentration in CD1 mouse assessed per gram of wet tissue at 400 to 600 kBq, iv after 120 mins post-injection by gamma counting; assay type: ADME, organism-based; conditions: in vivo, 2 h; how it was run: as §3
Cerebellum [24] = assay: Biodistribution in CD1 mouse cerebellum assessed per gram of wet tissue at 400 to 600 kBq, iv after 30 mins post-injection by gamma counting; assay type: ADME, organism-based; conditions: in vivo, 0.5 h; how it was run: as §1
Kidney [25] = assay: Biodistribution in CD1 mouse kidney assessed per gram of wet tissue at 400 to 600 kBq, iv after 30 mins post-injection by gamma counting; assay type: ADME, organism-based; conditions: in vivo, 0.5 h; how it was run: as §1
[26] = Biodistribution in CD1 mouse adrenal gland assessed per gram of wet tissue at 400 to 600 kBq, iv after 60 mins post-injection by gamma counting; assay type: ADME, organism-based; conditions: in vivo, 1 h; how it was run: as §1

[18F]CCCC1OC2(CCN(Cc3ccccc3)CC2)c2ccccc21 (stereo not drawn)
Drug uptake (Heart [1]): 2.46 %ID | Drug uptake (Heart [2]): 1.09 %ID | Drug uptake (Mus musculus [3]): 0.96 %ID | Drug uptake (Blood [4]): 0.56 %ID | Drug uptake [5]: 2.89 %ID | Drug uptake [6]: 4.22 %ID | Drug uptake (Pancreas [7]): 8.92 %ID | Drug uptake (Intestine): 6.81 %ID | Kp at 1 h [8]: 5.75 | Drug uptake (Liver [9]): 4.28 %ID | Drug uptake (Stomach [10]): 3.39 %ID | Drug uptake (Blood [11]): 0.37 %ID | Drug uptake (Lung [12]): 7.01 %ID | Drug uptake (Lung [13]): 16.2 %ID | Drug uptake (Pancreas [14]): 12.8 %ID | Stability [15]: Stable | Drug uptake (Brain): 0.54 %ID | Drug uptake [16]: 3.26 %ID | Drug uptake (Cerebellum [17]): 4.62 %ID | Drug uptake (Liver [18]): 5.54 %ID | Drug uptake (Kidney [19]): 5.14 %ID | Drug uptake [20]: 2.87 %ID | Drug uptake (Blood [21]): 0.48 %ID | Drug uptake (Stomach [22]): 5.88 %ID | Drug uptake (Mus musculus [23]): 0.44 %ID | Drug uptake (Cerebellum [24]): 3.71 %ID | Drug uptake (Kidney [25]): 7.49 %ID | Drug uptake [26]: 7.78 %ID
